In PMC6044781 (ACS Omega, 2017):
Read-outs that look alike come from different tables or passages of the source.

Assays:
duplex DNA 26-mer [1] = assay: SPR with duplex DNA 26-mer; format: binding; conditions: 25 °C, error ±15%
Summary of the method: (§1)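 Surface plasmon resonance on streptavidin chips carrying 5′-biotin-T9-linked 22-mer telomeric or 26-mer duplex DNA, annealed at 95 °C and slowly cooled in 10 mM HEPES, 100 mM KCl, 0.005% IGEPAL, pH 7.4. Surfaces equilibrated 2 h at 20 μL/min, 25 °C. Test compound (1.0 × 10^-9 to 10^-6 M) injected for 300 s in random order; regeneration with 1 M NaCl in 50 mM NaOH. Sensorgrams fitted to a two-site model. Selectivity is the ratio of G4 to duplex binding constants. Triplicate runs, mean ± SEM.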

h-telo 22-mer quadruplex [2] = assay: SPR with h-telo 22-mer; format: binding, human; conditions: for KA: h-telo 22-mer, 25 °C, error ±15%; for KA h-telo 22/KA dsDNA: selectivity 22-mer quadruplex over DNA duplex, SPR
Summary of the method: as §1

HEK 293T cells = assay: MTT cell survival assay, HEK 293T; format: cell-based; conditions: Homo sapiens
Summary of the method: (§2)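 MTT survival assay: cells treated with increasing concentrations of test compound for 48 or 72 h at 37 °C. Medium was then replaced with fresh medium containing MTT for 4 h, formazan dissolved in DMSO, and absorbance read at 570 nm. IC50 determined at each time point.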

[3] = tested on: F12T (5′-fluorescein-TAGGGTTAGGGT-3′-TAMRA) G-quadruplex; assay: FRET melting assay, F12T; format: binding, human; conditions: 2 μM ligand; for ΔTm F12T: no competitor; for ΔTm F12TComp12: with competitor complementary strand Compl 12
Summary of the method: (§3)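 Dual-labelled oligos (5′-fluorescein/3′-TAMRA) at 0.25 μM in 10 mM sodium cacodylate, 0.5 mM EDTA, 25 mM KCl, pH 7.0, with or without 2 μM test compound. For competitor runs, each oligo was preincubated 24 h at 25 °C with 2 μM unlabelled complementary strand. Excitation 480 nm, emission 520 nm, read at 1 °C steps from 25 to 95 °C with 60 s equilibration per reading. ΔTm is the average of three determinations.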

HeLa cells [4] = assay: MTT cell survival assay, HeLa; format: cell-based; conditions: Homo sapiens
Summary of the method: as §2

[5] = tested on: h-telo 12-mer quadruplex (DNA, G4) TAGGGTTAGGGT; assay: ITC; conditions: 25 mM KCl; 10 mM sodium cacodylate, 0.5 mM EDTA, pH 7.0, 25 °C
duplex DNA 26-mer [6] = assay: ITC with duplex DNA 26-mer; format: binding; conditions: for binding constant Ka × 10^6: duplex DNA 26-mer, 25 °C
Summary of the method: (§4)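 Isothermal titration calorimetry at 25 °C in cacodylate/EDTA/KCl buffer, pH 7.0; solutions degassed under vacuum (160 mbar, 10 min). Test compound at 4 × 10^-4 M was injected in 5–10 μL aliquots (20 s each, 240 s apart, 60 s initial delay, 381 rpm) into DNA: 22-mer and 26-mer duplex at 1.0 × 10^-5 M, 12-mer at 0.5 × 10^-5 M. Dilution heat was subtracted and data fitted to a single-site model. Ka is mean ± SD of three runs.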

[7] = tested on: telomerase (from A549 cells); assay: TRAP-Lig assay; format: biochemical, human; conditions: read-out: TRAP assay IC50; telomerase inhibition, ligand 1–50 μM
[8] = tested on: h-telo 22-mer quadruplex (DNA, G4) AGGGTTAGGGTTAGGGTTAGGG; assay: ITC; conditions: 25 mM KCl; 10 mM sodium cacodylate, 0.5 mM EDTA, pH 7.0, 25 °C
[9] = tested on: F22T (5′-fluorescein-AGGGTTAGGGTTAGGGTTAGGG-3′-TAMRA) G-quadruplex; assay: FRET melting assay, F22T; format: binding, human; conditions: 2 μM ligand; for ΔTm F22T: no competitor; for ΔTm F22TComp22: with competitor complementary strand Compl 22
Summary of the method: as §3

A549 cells = assay: MTT cell survival assay, A549; format: cell-based; conditions: Homo sapiens
Summary of the method: as §2

h-telo 12-mer quadruplex = assay: ITC with h-telo 12-mer quadruplex; format: binding, human; conditions: 25 °C, BMSG-SH-3: first line of two
Summary of the method: as §4

HeLa cells [10] = assay: Cell cycle analysis by flow cytometry; format: cell-based, human; conditions: 1 μM, 24 h; for G2/M phase arrest (G2): control 7.6%
HeLa cells [11] = assay: Annexin V-FITC/PI apoptosis assay; format: cell-based, human; conditions: 1 μM, 24 h
Summary of the method: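 HeLa cells seeded at 2 × 10^5 per 60 mm plate and treated with test compound at 1 μM. After 24 h, cells were harvested, washed twice in PBS and resuspended at 1 × 10^6 cells/mL in kit buffer. Annexin V-FITC/PI staining for 15 min in the dark at room temperature; Annexin V–FITC labelling quantified. Values are mean ± SEM.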

h-telo 22-mer quadruplex [12] = assay: ITC with h-telo 22-mer quadruplex; format: binding, human; conditions: for binding equilibrium constants from microcalorimetry: h-telo 22-mer quadruplex; for binding constant Ka × 10^6: h-telo 22-mer, 25 °C
Summary of the method: as §4

[13] = tested on: 26-mer duplex DNA (DNA, duplex) CAATCGGATCGAATTCGATCCGATTG; assay: ITC; conditions: 25 mM KCl; 10 mM sodium cacodylate, 0.5 mM EDTA, pH 7.0, 25 °C
[14] = A549, 48 h, read-out: IC50 at 48 h
[15] = A549, 72 h, read-out: IC50 at 72 h

Row | Kd (duplex DNA 26-mer [1]) [µM] | Ka [5] | binding constant Ka × 10^6 (duplex DNA 26-mer [6]) | IC50 [7] [µM] | Ka [8] | binding constant Ka × 10^6 (h-telo 12-mer quadruplex) | Structure (SMILES) | KA (duplex DNA 26-mer [1]) | KA (h-telo 22-mer quadruplex [2]) | KA h-telo 22/KA dsDNA (h-telo 22-mer quadruplex [2]) | IC50 (HEK 293T cells; 48 h, read-out: IC50 at 48 h) [µM] | IC50 (HEK 293T cells; 72 h, read-out: IC50 at 72 h) [µM] | ΔTm F12T [3] [°C] | ΔTm F12TComp12 [3] [°C] | IC50 (HeLa cells [4]; 48 h, read-out: IC50 at 48 h) [µM] | IC50 (HeLa cells [4]; 72 h, read-out: IC50 at 72 h) [µM] | ΔTm F22T [9] [°C] | ΔTm F22TComp22 [9] [°C] | IC50 (A549 cells; [14]) [µM] | IC50 (A549 cells; [15]) [µM] | G2/M phase arrest (G2) (HeLa cells [10]) [%] | further results
1 | 17.1 | 0.61 ± 1.82 × 10^6 M^-1 | 0.03 ± 0.10 10^6 M^–1 | > 50 | 6.35 ± 0.26 × 10^6 M^-1 | 0.61 ± 1.82 10^6 M^–1 | CN1CCN(CCCN2C(=O)c3ccc4c5c(ccc(c35)C2=O)C(=O)N(CCCN2CCN(C)CC2)C4=O)CC1 [ALI-C3, 2,7-Bis(3-(4-methylpiperazin-1-yl)propyl)benzo[lmn][3,8]phenanthroline-1,3,6,8 (2H,7H)tetraone] | 0.1 × 10^6 M^–1 | 8.7 × 10^6 M^–1 | 87.0 | 12.2 | 8.9 | 5 ± 0.8 | 7 ± 0.5 | 2.4 | 2.1 | 9 ± 1.2 | 11 ± 0.6 | 1.8 | 1.4 | 15.7 | apoptotic cells (Annexin V–FITC positive cells) (HeLa cells [11]): 35%; binding equilibrium constants from microcalorimetry (h-telo 22-mer quadruplex [12]): 6.35 µM; binding constant Ka × 10^6 (h-telo 22-mer quadruplex [12]): 6.35 ± 0.26 10^6 M^–1
2 | 36.6 | 6.63 ± 2.39 × 10^6 M^-1 | 0.05 ± 0.65 10^6 M^–1 | 4.56 | 8.47 ± 0.65 × 10^6 M^-1 | 6.63 ± 2.39 10^6 M^–1 | CN1CCN(c2ccc3nc(-c4ccc(N5C(=O)c6ccc7c8c(ccc(c68)C5=O)C(=O)N(c5ccc(-c6nc8ccc(N9CCN(C)CC9)cc8[nH]6)cc5)C7=O)cc4)[nH]c3c2)CC1 [BBZ-ARO, 2,7-Bis(4-(6-(4-methylpiperazin-1-yl)-1H-benzo[d]imidazol-2-yl)phenyl)benzo[lmn][3,8]phenanthroline-1,3,6,8(2H,7H)-tetraone] | 0.6 × 10^6 M^–1 | 9.5 × 10^7 M^–1 | 158.3 | 77.9 | 63.4 | 13 ± 1.4 | 15 ± 0.5 | 24.7 | 20.5 | 14 ± 0.5 | 16 ± 1.6 | 26.4 | 19.7 | 15.8 | binding affinity (ITC) (duplex DNA 26-mer [6]; duplex DNA): 5.0 × 10^4 M^–1; sub-G1 phase accumulation (HeLa cells [10]; control 0.2%): 7.3%; Ka [13]: 0.05 ± 0.65 × 10^6 M^-1; apoptotic cells (Annexin V–FITC positive cells) (HeLa cells [11]): 74%; affinity (ITC) (h-telo 22-mer quadruplex [12]; 22-mer quadruplex): 8.4 × 10^6 M^–1; binding equilibrium constants from microcalorimetry (h-telo 22-mer quadruplex [12]): 8.47 µM; binding constant Ka × 10^6 (h-telo 22-mer quadruplex [12]): 8.47 ± 0.65 10^6 M^–1
3 | 55.2 | 0.89 ± 0.11 × 10^6 M^-1 | 0.88 ± 0.63 10^6 M^–1 | > 50 | 3.41 ± 0.22 × 10^6 M^-1 | 0.89 ± 0.11 10^6 M^–1 | CN1CCN(c2ccc3nc(CN4C(=O)c5ccc6c7c(ccc(c57)C4=O)C(=O)N(Cc4nc5ccc(N7CCN(C)CC7)cc5[nH]4)C6=O)[nH]c3c2)CC1 [BBZ-AROCH2, 2,7-Bis((6-(4-methylpiperazin-1-yl)-1H-benzo[d]imidazol-2-yl)methyl)benzo[lmn]-[3,8]-phenanthroline-1,3,6,8(2H,7H)-tetraone] | 0.4 × 10^6 M^–1 | 1.4 × 10^6 M^–1 | 3.5 | > 100 | > 100 | 8 ± 0.4 | 10 ± 1.6 | 92.7 | 86.5 | 7 ± 0.7 | 9 ± 0.5 | 79.5 | 74.8 | 19.1 | Ka [13]: 0.88 ± 0.63 × 10^6 M^-1; apoptotic cells (Annexin V–FITC positive cells) (HeLa cells [11]): 40%; binding equilibrium constants from microcalorimetry (h-telo 22-mer quadruplex [12]): 3.41 µM; binding constant Ka × 10^6 (h-telo 22-mer quadruplex [12]): 3.41 ± 0.22 10^6 M^–1
